# Laboratory results published in ChEMBL document CHEMBL4270565, “Design, synthesis and antimicrobial evaluation of propylene-tethered ciprofloxacin-isatin hybrids” (Eur J Med Chem, 2018).
# Legend:
# [1] = system: Staphylococcus epidermidis; experiment: Antibacterial activity against methicillin-sensitive Staphylococcus epidermidis ATCC 12228 after 18 to 24 hrs by two-fold serial dilution method; type: functional
# Procedure, shortened: (§1)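 Agar two-fold dilution MIC. Compounds were dissolved in 0.1 N NaOH and water, then serially diluted in melted Mueller-Hinton agar, with top concentrations starting at 128. Plates were inoculated at about 10 cfu and incubated at 35 °C for 18–24 h. MIC was taken as the lowest concentration giving 90% inhibition of growth.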
# [2] = system: Staphylococcus epidermidis; experiment: Antibacterial activity against methicillin-resistant Staphylococcus epidermidis 13-3 after 18 to 24 hrs by two-fold serial dilution method; type: functional
# Procedure, shortened: (§2)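 Agar two-fold serial dilution in Mueller-Hinton agar. Strains came from the Chinese Center for Disease Control and Prevention. Compounds were dissolved in 0.1 N NaOH and water, then diluted in melted agar to final levels stepping down from 128. Plates were inoculated with bacterial cfu and incubated at 35 C for 18–24 h. MIC is the lowest concentration giving 90% growth inhibition.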
# [3] = system: Staphylococcus aureus; experiment: Antibacterial activity against methicillin-sensitive Staphylococcus aureus ATCC 29213 after 18 to 24 hrs by two-fold serial dilution method; type: functional; procedure, shortened: as §2
# [4] = system: Staphylococcus aureus; experiment: Antibacterial activity against methicillin-resistant Staphylococcus aureus ATCC 33591 after 18 to 24 hrs by two-fold serial dilution method; type: functional; procedure, shortened: as §2
# [5] = system: Enterococcus faecalis; experiment: Antibacterial activity against Enterococcus faecalis ATCC 29212 after 18 to 24 hrs by two-fold serial dilution method; type: functional; procedure, shortened: as §1
# [6] = system: Enterococcus faecalis; experiment: Antibacterial activity against Enterococcus faecalis ATCC 51299 after 18 to 24 hrs by two-fold serial dilution method; type: functional; procedure, shortened: as §1
# [7] = system: Enterococcus faecium; experiment: Antibacterial activity against Enterococcus faecium ATCC 700221 after 18 to 24 hrs by two-fold serial dilution method; type: functional; procedure, shortened: as §1
# [8] = system: Enterococcus faecium; experiment: Antibacterial activity against Enterococcus faecium 13-7 after 18 to 24 hrs by two-fold serial dilution method; type: functional; procedure, shortened: as §1
# [9] = system: Escherichia coli; experiment: Antibacterial activity against extended-spectrum beta-lactamase deficient Escherichia coli ATCC 25922 after 18 to 24 hrs by two-fold serial dilution method; type: functional; procedure, shortened: as §1
# [10] = system: Escherichia coli; experiment: Antibacterial activity against extended-spectrum beta-lactamase harboring Escherichia coli ATCC 35218 after 18 to 24 hrs by two-fold serial dilution method; type: functional; procedure, shortened: as §2
# [11] = system: Klebsiella pneumoniae; experiment: Antibacterial activity against extended-spectrum beta-lactamase harboring Klebsiella pneumoniae ATCC 700603 after 18 to 24 hrs by two-fold serial dilution method; type: functional; procedure, shortened: as §2
# [12] = system: Klebsiella pneumoniae; experiment: Antibacterial activity against extended-spectrum beta-lactamase deficient Klebsiella pneumoniae 15-2 after 18 to 24 hrs by two-fold serial dilution method; type: functional; procedure, shortened: as §1
# [13] = system: Pseudomonas aeruginosa; experiment: Antibacterial activity against Pseudomonas aeruginosa ATCC 27853 after 18 to 24 hrs by two-fold serial dilution method; type: functional; procedure, shortened: as §1
# [14] = system: Acinetobacter calcoaceticus; experiment: Antibacterial activity against Acinetobacter calcoaceticus ATCC 19606 after 18 to 24 hrs by two-fold serial dilution method; type: functional; procedure, shortened: as §1
# [15] = system: Enterobacter cloacae; experiment: Antibacterial activity against Enterobacter cloacae ATCC 43560 after 18 to 24 hrs by two-fold serial dilution method; type: functional
# [16] = system: Klebsiella aerogenes; experiment: Antibacterial activity against Enterobacter aerogenes ATCC 13048 after 18 to 24 hrs by two-fold serial dilution method; type: functional; procedure, shortened: as §1
# [17] = system: Serratia marcescens; experiment: Antibacterial activity against Serratia marcescens ATCC 21074 after 18 to 24 hrs by two-fold serial dilution method; type: functional; procedure, shortened: as §1
# [18] = system: Morganella morganii; experiment: Antibacterial activity against Morganella morganii ATCC 25830 after 18 to 24 hrs by two-fold serial dilution method; type: functional; procedure, shortened: as §1
# [19] = system: Providencia rettgeri; experiment: Antibacterial activity against Providencia rettgeri ATCC 31052 after 18 to 24 hrs by two-fold serial dilution method; type: functional; procedure, shortened: as §1
# [20] = system: Proteus vulgaris; experiment: Antibacterial activity against Proteus vulgaris ATCC 29905 after 18 to 24 hrs by two-fold serial dilution method; type: functional; procedure, shortened: as §1
# [21] = system: Proteus mirabilis; experiment: Antibacterial activity against Proteus mirabilis 13-1 after 18 to 24 hrs by two-fold serial dilution method; type: functional; procedure, shortened: as §1
# [22] = system: Stenotrophomonas maltophilia; experiment: Antibacterial activity against Stenotrophomonas maltophilia ATCC 13636 after 18 to 24 hrs by two-fold serial dilution method; type: functional; procedure, shortened: as §1
# [23] = system: Citrobacter freundii; experiment: Antibacterial activity against extended-spectrum beta-lactamase harboring Citrobacter freundii ATCC 43864 after 18 to 24 hrs by two-fold serial dilution method; type: functional; procedure, shortened: as §2
# [24] = system: Mycobacterium tuberculosis; experiment: Antimycobacterial activity against Mycobacterium tuberculosis H37Rv after 7 days; type: functional; settings: 168 h
# Procedure, shortened: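 Rapid direct susceptibility test in 48-well plates. Two-fold dilutions of compound from DMSO stocks were mixed with an equal volume of bacterial suspension. Medium-only wells served as growth controls and water-only wells as no-growth controls. Plates were sealed and held at 37 C in a humid box, and controls were checked at 3 days. MIC (90% growth inhibition) was read visually by high-magnification observation of the cells and re-read at 7 days.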
# [25] = Cytotoxicity against African green monkey Vero cells assessed as reduction in cell viability after 72 hrs by MTT assay; type: cell-based; settings: chlorocebus sabaeus
# Procedure, shortened: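 VERO cells were kept in MEM with Earle's salts and 10% FBS at 37 °C, 5% CO2. They were seeded in 96-well plates and allowed to recover for 24 h. Cells were then exposed to compounds in DMSO over a series from 1000 down to 4 for 72 h. Viability was read by MTT, and CC50 was calculated by Bliss analysis.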
SMILES,MIC90 [1],MIC90 [2],MIC90 [3],MIC90 [4],MIC90 [5],MIC90 [6],MIC90 [7],MIC90 [8],MIC90 [9],MIC90 [10],MIC90 [11],MIC90 [12],MIC90 [13],MIC90 [14],MIC90 [15],MIC90 [16],MIC90 [17],MIC90 [18],MIC90 [19],MIC90 [20],further results
CO/N=C1\C(=O)N(CCCN2CCN(c3cc4c(cc3F)c(=O)c(C(=O)O)cn4C3CC3)CC2)c2ccccc21,0.125 µg/mL,2 µg/mL,0.125 µg/mL,0.25 µg/mL,0.5 µg/mL,1 µg/mL,8 µg/mL,32 µg/mL,≤ 0.03 µg/mL,≤ 0.03 µg/mL,0.5 µg/mL,≤ 0.03 µg/mL,1 µg/mL,0.5 µg/mL,≤ 0.03 µg/mL,≤ 0.03 µg/mL,0.06 µg/mL,≤ 0.03 µg/mL,≤ 0.03 µg/mL,≤ 0.03 µg/mL,MIC90 [21]: ≤ 0.03 µg/mL; MIC90 [22]: 0.06 µg/mL; MIC90 [23]: ≤ 0.03 µg/mL; MIC90 [24]: 0.39 µg/mL; CC50 at 72 h [25]: 32 µg/mL
CO/N=C1\C(=O)N(CCCN2CCN(c3cc4c(cc3F)c(=O)c(C(=O)OCCCN3C(=O)/C(=N/OC)c5ccccc53)cn4C3CC3)CC2)c2ccccc21,32 µg/mL,128 µg/mL,128 µg/mL,> 128 µg/mL,64 µg/mL,128 µg/mL,128 µg/mL,> 128 µg/mL,4 µg/mL,4 µg/mL,64 µg/mL,32 µg/mL,64 µg/mL,128 µg/mL,32 µg/mL,64 µg/mL,64 µg/mL,128 µg/mL,64 µg/mL,32 µg/mL,MIC90 [21]: 64 µg/mL; MIC90 [22]: 128 µg/mL; MIC90 [23]: 64 µg/mL; MIC90 [24]: 12.5 µg/mL; CC50 at 72 h [25]: 64 µg/mL
CCO/N=C1\C(=O)N(CCCN2CCN(c3cc4c(cc3F)c(=O)c(C(=O)O)cn4C3CC3)CC2)c2ccc(C)cc21,0.125 µg/mL,2 µg/mL,0.125 µg/mL,0.125 µg/mL,0.5 µg/mL,1 µg/mL,4 µg/mL,32 µg/mL,≤ 0.03 µg/mL,≤ 0.03 µg/mL,0.5 µg/mL,≤ 0.03 µg/mL,1 µg/mL,0.5 µg/mL,≤ 0.03 µg/mL,≤ 0.03 µg/mL,0.06 µg/mL,≤ 0.03 µg/mL,≤ 0.03 µg/mL,≤ 0.03 µg/mL,MIC90 [21]: ≤ 0.03 µg/mL; MIC90 [22]: 0.06 µg/mL; MIC90 [23]: ≤ 0.03 µg/mL; MIC90 [24]: 3.12 µg/mL; CC50 at 72 h [25]: 128 µg/mL
Cc1ccc2c(c1)C(=O)C(=O)N2CCCOC(=O)c1cn(C2CC2)c2cc(N3CCN(CCCN4C(=O)C(=O)c5cc(C)ccc54)CC3)c(F)cc2c1=O,32 µg/mL,128 µg/mL,64 µg/mL,> 128 µg/mL,64 µg/mL,> 128 µg/mL,128 µg/mL,> 128 µg/mL,8 µg/mL,8 µg/mL,64 µg/mL,64 µg/mL,128 µg/mL,64 µg/mL,32 µg/mL,128 µg/mL,> 128 µg/mL,64 µg/mL,128 µg/mL,64 µg/mL,MIC90 [21]: 64 µg/mL; MIC90 [22]: 128 µg/mL; MIC90 [23]: 64 µg/mL; MIC90 [24]: 50 µg/mL; CC50 at 72 h [25]: 64 µg/mL
O=C1C(=O)N(CCCN2CCN(c3cc4c(cc3F)c(=O)c(C(=O)O)cn4C3CC3)CC2)c2ccccc21,0.25 µg/mL,4 µg/mL,0.25 µg/mL,0.25 µg/mL,1 µg/mL,1 µg/mL,8 µg/mL,64 µg/mL,≤ 0.03 µg/mL,≤ 0.03 µg/mL,1 µg/mL,0.125 µg/mL,1 µg/mL,1 µg/mL,0.03 µg/mL,≤ 0.03 µg/mL,0.25 µg/mL,≤ 0.03 µg/mL,0.03 µg/mL,≤ 0.03 µg/mL,MIC90 [21]: ≤ 0.03 µg/mL; MIC90 [22]: 0.125 µg/mL; MIC90 [23]: ≤ 0.03 µg/mL; MIC90 [24]: 0.2 µg/mL; CC50 at 72 h [25]: 128 µg/mL
